Consider 13 compounds from ChEMBL document CHEMBL4725236, “Synthesis and pharmacological evaluation of bivalent tethered ligands to target the mGlu heterodimeric receptor results in a compound with mGlu homodimer selectivity” (Bioorg Med Chem Lett, 2020).

What all share (assay type): cell-based
Test [1] has as its target Metabotropic glutamate receptor 2 (Rattus norvegicus) (UniProt P31421). Kind of test: Positive allosteric modulation of rat mGlu2 receptor expressed in HEK293 cells coexpressing GIRK assessed as thallium influx by CODA-RET assay relative to glutamate. The settings on record: filed as positive allosteric modulator. The method in brief:
(§1)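 HEK293/GIRK thallium flux assay in cells expressing only mGlu2 or only mGlu4. Concentration-response measured against a fixed EC20 glutamate level. Potency (EC50), Hill slope and efficacy (% of the response to saturating glutamate) come from a single experiment run in triplicate.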

Test [2] has as its target Metabotropic glutamate receptor 2 (Rattus norvegicus, UniProt P31421). Kind of test: Positive allosteric modulation of rat mGlu2 receptor expressed in HEK293 cells coexpressing GIRK assessed as thallium influx in presence of EC20 glutamate by CODA-RET assay. In outline:
as §1

The target in test [3] is Metabotropic glutamate receptor 4 (Rattus norvegicus) (UniProt P31423). Kind of test: Positive allosteric modulation of rat mGlu4 receptor expressed in HEK293 cells coexpressing GIRK assessed as thallium influx by CODA-RET assay relative to glutamate. The conditions noted are these: filed as positive allosteric modulator. In outline: as §1
Test [4] has as its system HEK293. Kind of test: Positive allosteric modulation of rat mGlu2/mGlu4 receptor expressed in HEK293 cells coexpressing GIRK assessed as thallium influx by CODA-RET assay relative to glutamate. The conditions noted are these: filed as positive allosteric modulator. In outline:
(§2)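 HEK293 cells co-expressing mGlu2, mGlu4 and GIRK channels; thallium flux read-out. Test compound concentration-response in the presence of a fixed EC20 glutamate concentration. Gives EC50, Hill slope and maximal response as % of a saturating glutamate concentration. N=3 experiments, each in triplicate.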

For test [5], the target named is Metabotropic glutamate receptor 4 (Rattus norvegicus, UniProt P31423). Kind of test: Positive allosteric modulation of rat mGlu4 receptor expressed in HEK293 cells coexpressing GIRK assessed as thallium influx in presence of EC20 glutamate by CODA-RET assay. In outline:
as §1

Test [6] can be described thus: Positive allosteric modulation of rat mGlu2/mGlu4 receptor expressed in HEK293 cells coexpressing GIRK assessed as thallium influx in presence of EC20 glutamate by CODA-RET assay. The method in brief: as §2

Chain of Metabotropic glutamate receptor 2 (P31421 whole entry): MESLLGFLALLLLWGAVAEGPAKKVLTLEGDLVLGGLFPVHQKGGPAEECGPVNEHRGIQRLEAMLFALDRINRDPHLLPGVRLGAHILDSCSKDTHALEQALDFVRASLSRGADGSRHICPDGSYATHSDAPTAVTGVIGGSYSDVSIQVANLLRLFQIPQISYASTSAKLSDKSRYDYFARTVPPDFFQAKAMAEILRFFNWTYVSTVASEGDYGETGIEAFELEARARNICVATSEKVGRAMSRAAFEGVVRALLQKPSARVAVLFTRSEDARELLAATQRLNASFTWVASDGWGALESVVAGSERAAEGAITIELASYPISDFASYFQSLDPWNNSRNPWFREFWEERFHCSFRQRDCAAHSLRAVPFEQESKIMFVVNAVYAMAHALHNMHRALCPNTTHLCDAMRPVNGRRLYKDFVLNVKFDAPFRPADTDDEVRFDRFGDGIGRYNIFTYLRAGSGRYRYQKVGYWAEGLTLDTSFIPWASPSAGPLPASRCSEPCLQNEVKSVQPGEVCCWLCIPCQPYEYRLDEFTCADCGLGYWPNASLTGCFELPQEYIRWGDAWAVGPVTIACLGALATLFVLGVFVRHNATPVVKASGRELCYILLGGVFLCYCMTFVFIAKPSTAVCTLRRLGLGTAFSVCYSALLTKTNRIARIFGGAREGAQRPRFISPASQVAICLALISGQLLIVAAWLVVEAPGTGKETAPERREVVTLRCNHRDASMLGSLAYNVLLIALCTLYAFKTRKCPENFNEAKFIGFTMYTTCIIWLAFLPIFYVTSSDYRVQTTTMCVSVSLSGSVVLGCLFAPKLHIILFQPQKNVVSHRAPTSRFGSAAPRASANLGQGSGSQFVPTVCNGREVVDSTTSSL
Chain of Metabotropic glutamate receptor 2 (Rattus norvegicus) (P31421 19-872 limits assumed): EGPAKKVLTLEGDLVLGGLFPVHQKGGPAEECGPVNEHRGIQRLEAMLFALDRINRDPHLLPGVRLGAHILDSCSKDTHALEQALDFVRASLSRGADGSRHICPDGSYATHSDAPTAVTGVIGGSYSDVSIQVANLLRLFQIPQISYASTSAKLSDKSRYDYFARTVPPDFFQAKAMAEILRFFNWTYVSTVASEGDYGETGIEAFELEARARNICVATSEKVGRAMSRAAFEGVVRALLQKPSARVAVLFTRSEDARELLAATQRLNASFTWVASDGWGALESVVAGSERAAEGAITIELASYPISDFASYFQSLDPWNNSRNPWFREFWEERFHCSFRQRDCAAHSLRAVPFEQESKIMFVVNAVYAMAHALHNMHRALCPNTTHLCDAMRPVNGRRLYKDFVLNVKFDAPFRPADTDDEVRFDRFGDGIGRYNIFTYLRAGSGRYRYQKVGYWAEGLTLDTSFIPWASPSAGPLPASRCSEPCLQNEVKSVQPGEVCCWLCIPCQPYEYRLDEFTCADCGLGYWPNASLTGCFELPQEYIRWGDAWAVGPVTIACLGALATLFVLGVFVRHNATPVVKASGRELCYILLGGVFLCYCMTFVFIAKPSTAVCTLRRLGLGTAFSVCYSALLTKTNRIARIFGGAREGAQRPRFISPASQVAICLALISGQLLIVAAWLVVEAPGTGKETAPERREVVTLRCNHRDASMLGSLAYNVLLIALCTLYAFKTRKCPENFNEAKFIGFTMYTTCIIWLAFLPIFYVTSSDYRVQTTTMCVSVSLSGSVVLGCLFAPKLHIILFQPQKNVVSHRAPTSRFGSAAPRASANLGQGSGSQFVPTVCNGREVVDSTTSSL
Chain of Metabotropic glutamate receptor 4 (P31423 whole entry): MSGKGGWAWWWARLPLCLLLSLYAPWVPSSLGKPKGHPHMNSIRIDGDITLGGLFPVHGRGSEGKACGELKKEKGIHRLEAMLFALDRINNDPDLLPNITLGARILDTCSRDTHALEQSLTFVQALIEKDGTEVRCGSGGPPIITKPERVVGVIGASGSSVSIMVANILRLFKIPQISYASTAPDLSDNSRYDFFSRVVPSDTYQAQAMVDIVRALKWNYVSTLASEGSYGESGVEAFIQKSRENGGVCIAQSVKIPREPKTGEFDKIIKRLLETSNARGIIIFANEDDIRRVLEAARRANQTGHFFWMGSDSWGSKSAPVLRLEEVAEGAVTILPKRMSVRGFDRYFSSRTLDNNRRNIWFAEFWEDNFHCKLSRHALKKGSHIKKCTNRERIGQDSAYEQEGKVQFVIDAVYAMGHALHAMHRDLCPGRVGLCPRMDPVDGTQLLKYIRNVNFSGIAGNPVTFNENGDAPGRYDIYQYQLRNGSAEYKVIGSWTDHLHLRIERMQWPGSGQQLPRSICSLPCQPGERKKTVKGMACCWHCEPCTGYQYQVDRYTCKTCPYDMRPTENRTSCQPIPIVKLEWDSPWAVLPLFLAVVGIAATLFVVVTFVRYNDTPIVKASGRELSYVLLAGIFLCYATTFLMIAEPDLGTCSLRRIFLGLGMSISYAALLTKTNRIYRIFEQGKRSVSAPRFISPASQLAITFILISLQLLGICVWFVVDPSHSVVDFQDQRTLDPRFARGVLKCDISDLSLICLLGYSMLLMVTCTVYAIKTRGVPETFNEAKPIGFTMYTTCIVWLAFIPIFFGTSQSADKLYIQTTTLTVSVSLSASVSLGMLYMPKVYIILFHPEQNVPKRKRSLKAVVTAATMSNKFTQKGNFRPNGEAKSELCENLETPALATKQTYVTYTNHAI
Chain of Metabotropic glutamate receptor 4 (Rattus norvegicus) (P31423 whole entry): as above

In general, Emax refers to the maximal effect, on the per cent scale that the assay sets. As a reminder, the EC50 is the concentration needed to bring the measured effect to its halfway point. In the case of `Cc1c(OCc2cccc(-c3ccc(O)c(C(=O)O)c3)c2)cc2c(c1C)C(=O)C(C1CCCC1)C2` (stereo not given), the Emax in test [1] amounted to 113%. In addition, the EC50 in test [2] was 0.062 µM.
For the compound `COc1cc(NC(=O)c2ccccn2)ccc1NC(=O)c1ccc(NC(=O)COCC(=O)NCCCCCCNC(=O)COc2ccc(-c3cccc(COc4cc5c(c(C)c4C)C(=O)C(C4CCCC4)C5)c3)cc2C(=O)O)cc1Cl` (stereo not given), the results for the Emax in test [3], in test [1] and in test [4] were 106%, 102% and 101%, respectively. Besides, the values for the EC50 in test [5], in test [6] and in test [2] were 0.032 µM, 0.68 µM and 0.062 µM, respectively.
`Cc1c(OCc2cccc(-c3cccc(C(=O)O)c3)c2)cc2c(c1C)C(=O)C(C1CCCC1)C2` (stereo not given): the maximum response (Emax) in test [1] was 118%. Also, the EC50 in test [2] was determined as 0.069 µM.
Regarding `COc1ccc(-c2cccc(COc3cc4c(c(C)c3C)C(=O)C(C3CCCC3)C4)c2)cc1C(=O)O` (stereo not given), the Emax was found to be 88.2% in test [1] and 64.5% in test [4]. For the same compound, the EC50 in test [6] is 0.3 µM; in test [2], 0.0843 µM.
For `COc1cc(NC(=O)c2ccccn2)ccc1NC(=O)c1ccc(NC(=O)COCC(=O)NCCCCCCCCCCCCNC(=O)COc2ccc(-c3cccc(COc4cc5c(c(C)c4C)C(=O)C(C4CCCC4)C5)c3)cc2C(=O)O)cc1Cl` (stereo not given), the Emax in test [3] was determined as 45%; in test [1], 102%; in test [4] it was 71%. Besides, the figures for the EC50 in test [5], in test [6] and in test [2] were above 10 µM, 2.07 µM and 1.18 µM, respectively.
As for `COc1cc(NC(=O)c2ccccn2)ccc1NC(=O)c1ccc(NC(=O)COCC(=O)NCCCCCCCCNC(=O)COc2ccc(-c3cccc(COc4cc5c(c(C)c4C)C(=O)C(C4CCCC4)C5)c3)cc2C(=O)O)cc1Cl` (stereo not given), the Emax in test [3] worked out at 52%; in test [1], 97%; in test [4], 83%. Also, the EC50 in test [5] amounted to 0.032 µM; in test [6], 0.371 µM; in test [2] it was 0.094 µM.
Regarding `COc1cc(NC(=O)c2ccccn2)ccc1NC(=O)c1ccc(NC(=O)COCC(=O)NCCCCCCCCCCNC(=O)COc2ccc(-c3cccc(COc4cc5c(c(C)c4C)C(=O)C(C4CCCC4)C5)c3)cc2C(=O)O)cc1Cl` (stereo not given), the figures for the Emax in test [3], in test [1] and in test [4] were 41%, 102% and 86%, respectively. Also, the values for the EC50 in test [5], in test [6] and in test [2] were above 10 µM, 0.35 µM and 0.134 µM, respectively.
Take `COc1cc(NC(=O)c2ccccn2)ccc1NC(=O)c1ccccc1Cl`: the Emax came to 94.4% in test [3] and 42% in test [4]. Besides, the concentration for a half-maximal effect (EC50) in test [5] is 0.034 µM; in test [6], 2.76 µM.
As for `COc1cc(NC(=O)c2ccccn2)ccc1NC(=O)c1ccc(NC(=O)COCC(=O)NCCNC(=O)COc2ccc(-c3cccc(COc4cc5c(c(C)c4C)C(=O)C(C4CCCC4)C5)c3)cc2C(=O)O)cc1Cl` (stereo not given), the Emax in test [3] stood at 104%; in test [1], 92%; in test [4], 70%. In addition, the EC50 in test [5] turned out to be 0.657 µM; in test [6], 0.463 µM; in test [2], 0.281 µM.
With `COc1cc(NC(=O)c2ccccn2)ccc1NC(=O)c1ccc(NC(=O)COCC(=O)NCCCCNC(=O)COc2ccc(-c3cccc(COc4cc5c(c(C)c4C)C(=O)C(C4CCCC4)C5)c3)cc2C(=O)O)cc1Cl` (stereo not given), the Emax in test [3] was determined as 113%; in test [1], 98%; in test [4], 88%. Moreover, the concentration for a half-maximal effect (EC50) in test [5] is 0.033 µM; in test [6], 0.15 µM; in test [2], 0.098 µM.
Take `COc1cc(NC(=O)c2ccccn2)ccc1NC(=O)c1ccc(NC(=O)COCC(=O)NCCCCCNC(=O)COc2ccc(-c3cccc(COc4cc5c(c(C)c4C)C(=O)C(C4CCCC4)C5)c3)cc2C(=O)O)cc1Cl` (stereo not given): the Emax came to 110% in test [3], 102% in test [1] and 89% in test [4]. In addition, the EC50 in test [5] amounted to 0.035 µM; in test [6], 0.128 µM; in test [2], 0.092 µM.
Turning to `COc1cc(NC(=O)c2ccccn2)ccc1NC(=O)c1ccc(NC(=O)COCC(=O)NCCCNC(=O)COc2ccc(-c3cccc(COc4cc5c(c(C)c4C)C(=O)C(C4CCCC4)C5)c3)cc2C(=O)O)cc1Cl` (stereo not given), the results for the Emax in test [3] and in test [1] were 114% and 100%, respectively. Further, the EC50 in test [5] came to 0.038 µM; in test [6], 0.09 µM; in test [2], 0.054 µM.
`COc1cc(NC(=O)c2ccccn2)ccc1NC(=O)c1ccc(NC(=O)COCC(=O)NCCCCCCCNC(=O)COc2ccc(-c3cccc(COc4cc5c(c(C)c4C)C(=O)C(C4CCCC4)C5)c3)cc2C(=O)O)cc1Cl` (stereo not given): the Emax in test [3] worked out at 85%; in test [1] it was 101%; in test [4], 86%. In addition, the EC50 is 0.03 µM in test [5], 0.524 µM in test [6] and 0.122 µM in test [2].
